KCNQ1 pot: human KCNQ1 channel potentiation or activation. CHO-K1 KCNQ1, thallium flux FluxOR fluorescence; active compounds read high. B-score at 10 µM. hit rate 0.35% among 310,000. AID 2648;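 active = fluorescence ratio B-score, a plate-corrected score, at least three library SD, with initial intensity B-score within 5 SD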
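Doses: Single concentration per compound, DMSO matched to controls | Test system: KCNQ1-transfected CHO-K1 cells | Timing: 90 min dye loading and 20 min compound exposure, both at room temperature | Measured by: Kinetic FluxOR thallium fluorescence, 10-s 1-Hz baseline, 110-s post-stimulus read | Medium: Assay buffer with matched DMSO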
SUMO Mot1 rescue: SUMOylation pathway inhibition by Mot1-301 growth rescue; S. cerevisiae Mot1-301 growth rescue, ATP luminescence, 38.5C; percent above DMSO median, 100 means doubled; growth rescue, % at 18.8 µM; hit rate 1% among 320,000; AID 2716;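 active = every valid replicate shows activation above 250% relative to neutral control wells; inactive = the rest, any valid replicate at or below 250%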;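 also: OY570 slx delta 5 strain wells were the positive control but not used for scaling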
AI-2 QS modul: modulates the Vibrio harveyi AI-2 quorum sensing system | Vibrio harveyi JMH597 AI-2 luminescence/OD600 ratio, 9 h; active compounds read low; strain lacks LuxN and CqsS sensors; 0 = neutral-control median | activity change, % at 7.5 µM | hit rate 0.4% among 300,000; in the data active = activity change below about -75%, passing the limit was not always enough; inconclusive = no clear call, values can overlap the other calls;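 also: luminescence divided by OD600 gain over 9 h not by final OD600 alone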
KCNQ1 inh: blocks the human KCNQ1 potassium channel; P51787; CHO-K1 KCNQ1, FluxOR thallium flux fluorescence; active compounds read high; B-score at 10 µM; hit rate 1.3% among 310,000;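 active = compounds whose thallium flux B-score, printed positive for inhibition, exceeds three library SD while starting fluorescence stays within three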;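 also: channel opened by potassium depolarization with thallium stimulus after 20 min compound exposure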
hERG protect: shields human hERG channel from block by proarrhythmic agents. AID 1511. activation (rescue from dofetilide block), less the hit threshold, % at 10 µM. Q12809. CHO-hERG, FluxOR thallium flux, dofetilide IC70 present. hit rate 0.51% among 310,000;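 active = activation above the mean of controls blocked by dofetilide plus 5 SD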;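 also: thallium influx through hERG after potassium depolarization seen as dye fluorescence rise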
Cl transport mod: modulators of human KCC2 chloride dependent transport. Q9H2X9. KCC2 cells, thallium flux FluoZin-2 fluorescence. B-score of Tl+ flux slope (higher = more flux/activation; lower = inhibition) at 10 µM. hit rate 2.2% among 190,000. AID 1456;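 active = thallium flux slope and its plate-corrected score both differing from the plate sample mean at a set confidence after two filtering rounds, in either direction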;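 also: slope of fluorescence scaled to starting intensity during 10 to 20 s after thallium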
KCNQ1 inh valid: human KCNQ1 channel inhibition, validation assay; shares compounds with KCNQ1 inh; KCNQ1 cell line, FluxOR thallium flux fluorescence; inhibition, % at 10 µM; hit rate 93% among 1,600; AID 588353;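 active = primary screen active, with duplicate mean exceeding buffer control mean plus 3 SD of buffer wells, cut at about 28% in these data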;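 also: 0% = buffer control ratio and 100% = XE991 inhibitor control ratio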
CHO Tl flux: KCNQ1 inhibitor counter-screen hit in parental CHO cells; shares compounds with KCNQ1 inh; parental CHO-K1, FluxOR thallium flux fluorescence ratio; active compounds read low; zero means no signal rise above baseline; fluorescence ratio (Tl flux) at 10 µM; hit rate 21% among 1,600; AID 588366;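 active = mean of duplicate thallium-flux fluorescence ratios in parental host cells more than 5 SD below the buffer control mean, cut at about 0.38 in these data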;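 also: ratio is peak minus minimum fluorescence divided by baseline fluorescence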
KCNQ2 spec: rat KCNQ2 inhibition in KCNQ1 inhibitor specificity screen. shares compounds with KCNQ1 inh. inhibition, % at 10 µM. KCNQ2 cells, FluxOR thallium flux fluorescence. hit rate 71% among 1,600. AID 651746;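 active = mean percent inhibition of the KCNQ2 thallium signal more than 5 SD above the buffer-only control wells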;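 also: KCNQ2 expressed in CHO cells; 0% = buffer control wells and 100% = XE-991 inhibitor control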
Target sequence (O88943 whole entry, looked up): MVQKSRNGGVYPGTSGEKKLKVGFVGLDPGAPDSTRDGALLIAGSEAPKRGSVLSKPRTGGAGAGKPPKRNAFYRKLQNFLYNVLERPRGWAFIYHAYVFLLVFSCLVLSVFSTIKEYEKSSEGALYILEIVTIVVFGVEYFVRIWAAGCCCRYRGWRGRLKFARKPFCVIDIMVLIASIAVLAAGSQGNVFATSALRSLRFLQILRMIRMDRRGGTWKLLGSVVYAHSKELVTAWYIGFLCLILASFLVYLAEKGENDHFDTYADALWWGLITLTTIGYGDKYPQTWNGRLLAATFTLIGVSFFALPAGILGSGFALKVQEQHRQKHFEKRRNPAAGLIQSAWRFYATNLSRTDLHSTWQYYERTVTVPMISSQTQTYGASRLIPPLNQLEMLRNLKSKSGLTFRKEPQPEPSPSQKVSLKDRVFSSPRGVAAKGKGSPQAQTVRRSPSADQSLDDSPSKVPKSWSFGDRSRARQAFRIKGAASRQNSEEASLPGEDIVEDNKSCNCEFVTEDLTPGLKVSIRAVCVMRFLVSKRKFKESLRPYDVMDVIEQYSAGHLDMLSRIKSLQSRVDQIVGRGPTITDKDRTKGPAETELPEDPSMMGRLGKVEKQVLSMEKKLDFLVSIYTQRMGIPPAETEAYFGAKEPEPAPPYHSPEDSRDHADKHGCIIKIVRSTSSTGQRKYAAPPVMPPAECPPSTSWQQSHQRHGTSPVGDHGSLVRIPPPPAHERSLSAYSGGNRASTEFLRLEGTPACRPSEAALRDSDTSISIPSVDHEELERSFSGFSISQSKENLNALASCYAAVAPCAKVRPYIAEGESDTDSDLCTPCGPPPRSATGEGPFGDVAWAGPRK
KCNQ1 KCNE1 spec: human KCNQ1/KCNE1 inhibition in KCNQ1 specificity screen | hit rate 77% among 1,600 | inhibition, % at 10 µM | KCNQ1/KCNE1 cells, FluxOR thallium flux fluorescence | AID 652147 | shares compounds with KCNQ1 inh;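 active = mean percent inhibition of duplicate wells above the buffer-only control mean plus 3 SD of those controls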;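 also: 0% = buffer only wells and 100% = XE-991 inhibitor control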
An asterisk follows results filed as active; i = inactive; ? = inconclusive; · = not tested or not shown; + = active, no number. Only some compounds are listed: those with a hit (about 4.2% of all), similar ones and a draw of the others.

SMILES	KCNQ1 pot	SUMO Mot1 rescue	AI-2 QS modul	KCNQ1 inh	hERG protect	Cl transport mod	KCNQ1 inh valid	CHO Tl flux	KCNQ2 spec	KCNQ1 KCNE1 spec
CCN(C(=S)NC(=O)c1ccco1)c1cccc2ccccc12	·	4	·	·	·	·	·	·	·	·
C=CCn1c(SCC(=O)NC2CCCc3ccccc32)nnc1-c1ccncc1 (stereo not given)	i	54	-4	i	-4	0.23	·	·	·	·
Cc1ccc2nc(NCCCO)nc(-c3ccccc3)c2c1	i	7	20	i	-10	-0.42	·	·	·	·
COc1cccc(Cl)c1NC(=O)N1CCc2c([nH]c3ccccc23)C1C(F)(F)F (stereo not given)	i	-8	23	i	-5	-0.3	·	·	·	·
CN1/C(=C/C=C(C#N)C#N)C(C)(C)c2ccccc21	i	13	10	25*	-44	i	+	0.12*	i	i
Cc1cccc(-n2c(-c3csc(C)c3)n[nH]c2=S)c1	i	-8	1	i	-3	-0.86	·	·	·	·
CCn1cc(C(=S)N2CCC(C(N)=O)CC2)c2ccccc21	i	13	15	i	-4	0.3	·	·	·	·
Cc1ccc(C)c(NC(=O)CSc2nnc3n2CCCCC3)c1	i	-7	17	i	-1	1.3	·	·	·	·
Cc1ccccc1CN1CCN(S(=O)(=O)c2ccc(Cl)s2)CC1	i	5	-3	6*	-14	·	90*	0.37*	122%*	118%*
CS(=O)(=O)Nc1ccc(C2=NN(S(C)(=O)=O)C(c3ccc4c(c3)OCO4)C2)cc1 (stereo not given)	i	-4	10	i	-8	0.0061	·	·	·	·
O=C(Nc1nc2ccc(F)cc2s1)C1CCN(S(=O)(=O)c2cc([N+](=O)[O-])ccc2Cl)CC1	i	-6	23	15*	-19	1.1	158*	0.37*	118%*	198%*
CN(C)c1ccc(N=C/C=C2\N(C)c3ccccc3C2(C)C)cc1	i	-17	31	14*	-16	-1.2	0	0.54	i	i
CC(C)(C)NC(=O)COC(=O)c1ccccc1Nc1ccc(SC(F)F)cc1	i	7	24	6*	-9	-0.6	119*	0.37*	109%*	158%*
COCCNC(=O)c1cc2cc(Cl)cc(Cl)c2oc1=O	i	48	12	i	-13	1.1	·	·	·	·
CCc1ccc(CN(C)C(=O)c2cc(COc3cccc4cnccc34)on2)cc1	i	-4	-60	11*	-14	·	160*	0.33*	132%*	+
Cc1onc(-c2ccccc2Cl)c1C(=O)Nc1ccccc1O	i	172	-6	i	0	·	·	·	·	·
Cc1ccc(S(=O)(=O)NCCCN2CCOCC2)c(C)c1	i	17	12	i	-3	-2.1	·	·	·	·
CCOc1ccc(C2CC(c3cccc(OC)c3OC)n3nnnc3N2)cc1Cl (stereo not given)	i	118	17	7*	-7	1.1	0	0.52	59%*	i
CCOC(=O)c1cc(C#N)c(Oc2ccccc2)nc1-c1ccccc1	i	8	0	7*	-3	·	88*	0.33*	112%*	96%*
OCCSc1c(F)c(SCCO)c(SCCO)c(F)c1SCCO	i	-25	-3	i	-8	1.1	·	·	·	·
Oc1cc2ccccc2cc1-c1n[nH]c(=S)o1	i	·	19	7*	-10	2.2	0	0.63	i	i
N#Cc1c(N)nc2c(c1-c1ccc3c(c1)OCO3)CCc1ccccc1-2	i	10	13	13*	-5	-2	120*	0.35*	109%*	181%*
COc1ccc(CC(=O)N2CCN(c3ccccn3)CC2)cc1	i	-20	2	i	-1	1.2	·	·	·	·
CCCCCC(=O)NC(NC(=S)N1CCOCC1)C(Cl)(Cl)Cl (stereo not given)	i	3	5	i	-8	1	·	·	·	·
CCc1ccc(C(=O)N/N=C/c2cccc3ccccc23)nc1	i	-7	32	i	-3	0.084	·	·	·	·
SMILES	KCNQ1 pot	SUMO Mot1 rescue	AI-2 QS modul	KCNQ1 inh	hERG protect	Cl transport mod	KCNQ1 inh valid	CHO Tl flux	KCNQ2 spec	KCNQ1 KCNE1 spec
C=CCNc1sc(C(=O)c2ccccc2)c(N)c1-c1nc2ccccc2s1	i	-9	3	7*	-6	0.75	57*	0.44	73%*	84%*
O=C(Nc1cccc(Cl)c1)Nc1ccon1	i	-13	11	7*	-10	·	54*	0.54	i	i
Cc1noc(C)c1CSCC(=O)Nc1cc(Cl)ccc1N1CCCCC1	i	-9	31	8*	-13	·	125*	0.38*	121%*	174%*
CC1C(=O)C(C)C(c2cc(Cl)ccc2O)NC1c1cc(Cl)ccc1O (stereo not given)	i	9	-3	10*	-16	·	84*	0.43	83%*	122%*
CCN1/C(=C/c2ccc3cc(C)ccc3[n+]2CC)Sc2ccccc21	i	481	?	17*	-37	i	+	0.035*	i	i
O=C(Nc1ccccc1)Nc1cc(Cl)cc(Cl)c1	i	1	42	10*	-14	0.21	28*	0.52	78%*	i
Cc1ccc(Cl)cc1N1CCN(C(=O)CSc2nnc3n2C(C)(C)Cc2ccccc2-3)CC1	i	6	17	17*	-31	-3	148*	0.28*	145%*	+
FC(F)Sc1ccc(NC(=S)NCc2ccccc2)cc1	i	25	-9	8*	-8	-1.8	58*	0.59	93%*	i
CCOc1ccc(S(=O)(=O)NCCC(=O)NCC(c2ccc(F)cc2)N2CCOCC2)cc1 (stereo not given)	i	-11	17	i	-20	·	·	·	·	·
Fc1ccc(NC(=S)Nc2ccccc2N2CCOCC2)cc1Cl	i	·	15	9*	-22	-0.3	0	0.5	i	i
Cc1cccc(C(=O)NC(=S)NCc2ccccc2)c1	i	12	-13	i	0	·	·	·	·	·
O=C(C1CCN(C2CCN(CC3CC=CCC3)CC2)CC1)N1CCOCC1 (stereo not given)	i	10	12	i	-11	0.73	·	·	·	·
